MC4R antagonist: MC4R antagonists of cAMP signaling, primary screen, cell-based, TR-FRET, antagonist arm of biased-ligand search; inhibition, % at 6.5 µM; MC4R-expressing cells, MTII-stimulated cAMP, LANCE TR-FRET; hit rate 0.48% among 360,000; AID 540295, 2011;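 active = inhibition above its plate's cutoff, the mean of tested wells on that plate plus 3 SD, cut at about 29% in these data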;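 note: 0% = Melanotan II alone and 100% = Melanotan II plus saturating MCL0020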
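Assay system: U2OS cells stably expressing human melanocortin 4 receptor (MC4R) / Dosing: 6.5 µM / Timing: compound 30 min, challenge 1 h, detection 1 h / Measured by: Eu-cAMP/anti-cAMP TR-FRET, emission 671 nm / Replicates: singlicate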
ANO1 activ: TMEM16A chloride channel activators or potentiators, primary screen, cell-based, HTS | Anoctamin-1 (Mus musculus), Q8BHY3 | HEK293 TMEM16A/YFP-H148Q/I152L, iodide quench fluorescence; hits give low values | B-score at 10 µM | hit rate 0.3% among 340,000;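 active = fluorescence-ratio B-score plate-corrected deviation score at least 3 library SD below zero, with starting fluorescence score within 5 deviations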;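 note: channel opened by trigger with iodide after compound preincubation; score built on the fluorescence ratio of max minus min over baseline; more negative score means more quench and so TMEM16A activation or potentiation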
Target sequence (Q8BHY3 whole entry, looked up): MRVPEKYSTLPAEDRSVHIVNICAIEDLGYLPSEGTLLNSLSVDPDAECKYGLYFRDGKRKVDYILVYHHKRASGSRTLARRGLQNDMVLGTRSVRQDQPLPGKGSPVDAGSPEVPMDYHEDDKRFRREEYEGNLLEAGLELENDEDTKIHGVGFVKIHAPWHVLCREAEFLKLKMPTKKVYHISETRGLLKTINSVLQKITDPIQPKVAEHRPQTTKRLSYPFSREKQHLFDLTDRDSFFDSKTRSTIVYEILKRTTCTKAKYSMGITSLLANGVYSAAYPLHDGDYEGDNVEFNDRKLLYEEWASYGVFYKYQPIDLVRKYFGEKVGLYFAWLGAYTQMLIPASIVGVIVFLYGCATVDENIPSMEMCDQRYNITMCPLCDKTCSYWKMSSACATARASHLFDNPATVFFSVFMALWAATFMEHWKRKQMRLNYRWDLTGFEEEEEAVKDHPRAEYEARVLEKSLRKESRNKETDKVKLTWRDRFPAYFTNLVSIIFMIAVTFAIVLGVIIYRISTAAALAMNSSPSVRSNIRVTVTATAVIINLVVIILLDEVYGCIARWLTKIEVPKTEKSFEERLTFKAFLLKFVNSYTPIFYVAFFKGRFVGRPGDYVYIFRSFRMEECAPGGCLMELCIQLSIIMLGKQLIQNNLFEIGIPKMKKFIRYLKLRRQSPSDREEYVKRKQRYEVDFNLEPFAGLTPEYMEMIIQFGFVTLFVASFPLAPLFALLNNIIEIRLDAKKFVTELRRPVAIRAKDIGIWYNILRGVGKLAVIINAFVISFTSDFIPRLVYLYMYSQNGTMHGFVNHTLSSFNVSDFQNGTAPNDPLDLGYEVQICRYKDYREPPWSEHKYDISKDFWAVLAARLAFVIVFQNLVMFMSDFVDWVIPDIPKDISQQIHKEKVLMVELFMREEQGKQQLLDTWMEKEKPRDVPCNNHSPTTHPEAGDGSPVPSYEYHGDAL
MIN6 prolif-1: inducers of MIN6 beta-cell proliferation, primary screen, ATP luminescence, uHTS; MIN6 cells proliferation, ATPlite luminescence, 48 h; cells starved in 0.2% serum; 100% = growth in 10% serum; proliferation, % at 10 µM; hit rate 0.29% among 330,000;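 active = compounds whose signal lies at least 3.5 SD above the mean of all wells on their plate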;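 note: 0% = DMSO-treated cells in low-serum medium and 100% = 10% serum control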
HTR2A ag: mouse Htr2a agonists via beta-arrestin recruitment, primary screen, cell-based, luminescence. hit rate 0.66% among 360,000. 5-hydroxytryptamine receptor 2A (Mus musculus), P35363. activation, % at 7.6 µM. CHO-K1 mHTR2A beta-arrestin complementation; percent of 30 µM serotonin response. AID 624169, 2012;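 active = activation above a run cutoff, the mean activation of all tested compounds plus 3 SD, cut at about 14% in these data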;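 note: 0% = plate median of compound wells and 100% = 30 µM serotonin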
TMEM16A inh: TMEM16A chloride channel inhibitors, primary screen, cell-based, HTS; Anoctamin-1 (Mus musculus), Q8BHY3; HEK293 TMEM16A/YFP iodide influx fluorescence, ionomycin; normalized B-score (activity score, 25-100; higher = stronger inhibition) at 10 µM; hit rate 1.2% among 310,000; AID 588511, 2011;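 active = ratio plate-corrected score three or more library SD toward inhibition, starting fluorescence score within five deviations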;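 note: score derived from kinetic fluorescence span divided by baseline fluorescence per well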
MC4R barr agon: MC4R agonists recruiting beta-arrestin, primary screen, cell-based, luminescence, agonist arm of biased-ligand search; hit rate 0.98% among 360,000; U2OS MC4R beta-arrestin complementation; percent of melanotan II response, DMSO zero; activation, % at 8.9 µM; Melanocortin receptor 4 (Homo sapiens), P32245;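 active = activation above a per-plate cutoff, the mean activation of sample wells on that plate plus 3 SD, cut at about 8% in these data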
MIN6 prolif-2: inducers of beta-cell proliferation in MIN6, confirmation, MIN6 cells, mouse; proliferation increase, % at 50 µM; 920 tested, under 10 active; ATPlite luminescence, 48 h; cells kept in 0.2% serum; scaled between 0.2% and 10% serum; AID 463095, 2010; shares compounds with MIN6 prolif-1;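 active = proliferation increase above 40% at any of the four tested concentrations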
Active calls of the source: *; i = inactive; nt = no result given. A selection: hits, their analogues and other compounds. The true share with any hit is near 3.4%.

SMILES	MC4R antagonist	ANO1 activ	MIN6 prolif-1	HTR2A ag	TMEM16A inh	MC4R barr agon	others
CCCCCN1C(=O)c2ccccc2[C@@]2(C(=O)OCC)Cc3cc(OC)ccc3[C@@H]12	nt	nt	nt	-4	nt	nt
CC(C)CC(=O)NC(Oc1ccc(Cl)cc1)C(Cl)(Cl)Cl (stereo unspecified)	12	i	2	7	i	8.5*
COc1ccc(-c2cc(=O)c3c(OC)c(OC)c(OC)cc3o2)cc1	3	i	9.3*	-1	i	1	MIN6 prolif-2=-2
CC/C(=N\NC(=O)c1ccccc1Cl)c1c(O)n(C2CCCCC2)c(=O)[nH]c1=O	-4	i	0	-2	i	-1
Cc1ccc(-n2c(O)c(C=Nc3ccc(S(N)(=O)=O)cc3)c(=O)[nH]c2=O)cc1	13	i	-4	-2	i	-3
CN1CCN(c2nc3ccccc3o2)CC1	1	i	7.3*	0	i	-1	MIN6 prolif-2=-2
Cc1ccc(-c2nc3ccccc3c(=O)n2-c2ccncc2)cc1	18	i	-1	-4	i	1
Cc1ccc2c(c1)CC1(CN2C)C(=O)NC(=O)N(c2cc(C)ccc2C)C1=O (stereo unspecified)	6	i	2	1	25*	0
CCC1(O)CCC2C3CCC4=CC(=O)CCC4C3CCC21CC (stereo unspecified)	7	-4.8*	nt	5	nt	1
C=CCn1c(O)c(C(CC)=NCc2ccco2)c(=O)[nH]c1=O	8	i	6.2*	-4	i	-1	MIN6 prolif-2=0
C[C@]12CC[C@@H](O)CC1=CCC1C2CC[C@@]2(C)C1CC[C@@H]2O (stereo partly specified)	11	nt	nt	-7	nt	-1
C[C@H]1COc2cc(N3CCN(C)CC3)ccc2S(=O)(=O)N1	nt	nt	nt	-1	nt	nt
CCCC(=O)NC(Oc1ccc(OC)cc1)C(Cl)(Cl)Cl (stereo unspecified)	2	i	-1	2	i	-1
NS(=O)(=O)c1ccc(N=Cc2c(O)n(-c3ccccc3)c(=O)[nH]c2=O)cc1	1	i	8.2*	-5	i	-1	MIN6 prolif-2=3
CC(=O)OCC[N+](C)(C)C	-1	-9.6*	-4	-3	i	0
CC12CC(=O)C3C(CCC4CC(=O)C=CC43C)C1CCC2=O (stereo unspecified)	3	i	nt	2	nt	-2
Cc1cc(-c2cc(C)c(N)c(C)c2)cc(C)c1N	-4	i	nt	-3	nt	1
C[C@@H]1CN([C@@H](C)CO)C(=O)CCCn2nncc2CO[C@@H]1CN(C)C(=O)Oc1cccc2ccccc12	13	nt	nt	1	nt	1
CCC1C=CC=CC[C@H](C)[C@@H](O)[C@](C)(O)C(=O)[C@@H](C)[C@H](O)[C@@H](C)C(=O)[C@H](C)[C@@H](O)[C@H](C)C=CC(=O)OC2[C@@H](C)C(CC1)OC1(CC[C@@H](C)C(C[C@H](C)O)O1)[C@@H]2C (stereo partly specified)	nt	nt	-8	nt	25*	nt
CC12CCC(=O)C=C1CC(N1CC1)C1C2CCC2(C)C(O)CCC12 (stereo unspecified)	7	i	nt	-6	nt	-1
COc1ccc(C(=O)OCC2CN2c2cccc([N+](=O)[O-])c2)cc1 (stereo unspecified)	nt	nt	nt	1	nt	nt
Cc1cccc(-n2c(/C=C/c3ccccn3)nc3ccccc3c2=O)c1	4	i	1	-5	i	0
CC(=O)c1ccc(OC(NC(=O)c2ccco2)C(Cl)(Cl)Cl)cc1 (stereo unspecified)	7	i	7.2*	1	i	-1	MIN6 prolif-2=-1
O=C(CCCN1CCC2(CC1)C(=O)NCN2c1ccccc1)c1ccc(F)cc1	3	-11*	-1	-8	25*	1
O=P1(c2ccccc2)Nc2ccccc2N1c1ccccc1 (stereo unspecified)	4	i	nt	-2	nt	1
SMILES	MC4R antagonist	ANO1 activ	MIN6 prolif-1	HTR2A ag	TMEM16A inh	MC4R barr agon	others
CC(C)C(O)(C(=O)OCC1=CCN2CCC(O)C12)C(C)O (stereo unspecified)	7	nt	nt	-2	nt	0
CCCCn1c(=O)c(C(=O)Nc2cnccn2)c(O)c2ccccc21	-1	nt	-4	-1	100*	-1
COc1ccc(OCC(=O)N2CCN(Cc3ccc(SC)cc3)CC2)cc1	10	i	0	0	100*	1
COc1ccc(-n2c(-c3ccc(C)cc3)nc3ccccc3c2=O)cc1	-10	-4.9*	-3	0	i	0
CC(O)(CS(=O)(=O)c1cccc(C(F)(F)F)c1)C(=O)Nc1cccc(C(F)(F)F)c1 (stereo unspecified)	4	i	-4	-3	i	10.0*
C[N+](C)(C)CCOC(=O)CBr	6	i	0	-2	i	0
N#CC1c2ccccc2-n2nncc2CN1S(=O)(=O)c1cc(Cl)cc(Cl)c1 (stereo unspecified)	0	nt	nt	-1	nt	-3
COC(=O)C1=C(c2ccc(OC(F)(F)F)cc2)C[C@@H]2CC[C@H]1N2C(=O)NC1CCCCC1	6	i	-5	-9	nt	3
COC1C(C)OC(OC2CC(C)(O)Cc3cc4c(c(O)c32)C(=O)c2c(O)cc3c(c2C4=O)OC2OC3(C)C(O)C(N(C)C)C2O)C(OC)C1(C)OC (stereo unspecified)	-4	i	nt	-3	nt	0
Fc1cccc(-c2ccc3c(c2)CNCc2cnnn2-3)c1	nt	nt	nt	-4	nt	nt
CC/C(=N\NC(=O)c1ccccc1)c1c(O)n(C2CCCCC2)c(=O)[nH]c1=O	5	i	12*	3	i	0	MIN6 prolif-2=-5
COc1cccc(-n2c(/C=C/c3ccccn3)nc3ccccc3c2=O)c1	-3	i	8.5*	1	i	0	MIN6 prolif-2=-6
CCCCCn1c(=O)c(C(=O)Nc2ncccc2C)c(O)c2ccccc21	6	i	-3	3	i	1
COc1ccc(OC)c(N2C(=O)NC(=O)C3(Cc4cc(C)ccc4N(C)C3)C2=O)c1 (stereo unspecified)	-2	i	0	-2	i	0

Source: PubChem BioAssay
